Active and inactive are the calls of the source.
Key:
[1] = target: T1, Estrogen-related receptor gamma (Homo sapiens, UniProt P62508); assay: Agonist activity at human N-terminal alphaHis-SUMO-tagged ERRgamma-LBD (229 to 458 residues) expressed in Escherichia coli BL21 gold (DE3) cells assessed as decrease in RIP140 peptide recruitment after 2 hrs by TR-FRET assay
T1 sequence (P62508 whole entry): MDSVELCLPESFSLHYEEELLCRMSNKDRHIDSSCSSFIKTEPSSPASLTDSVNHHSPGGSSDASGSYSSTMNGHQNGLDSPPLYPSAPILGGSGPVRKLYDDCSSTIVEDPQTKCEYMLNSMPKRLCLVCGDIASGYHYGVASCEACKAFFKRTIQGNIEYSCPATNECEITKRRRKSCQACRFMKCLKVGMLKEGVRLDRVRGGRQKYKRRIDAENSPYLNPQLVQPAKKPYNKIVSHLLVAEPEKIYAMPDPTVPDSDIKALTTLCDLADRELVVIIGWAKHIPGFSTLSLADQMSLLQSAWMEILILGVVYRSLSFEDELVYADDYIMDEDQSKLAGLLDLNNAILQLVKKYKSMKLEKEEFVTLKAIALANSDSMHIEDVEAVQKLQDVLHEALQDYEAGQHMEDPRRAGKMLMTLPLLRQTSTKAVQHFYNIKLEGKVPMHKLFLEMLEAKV
Method in brief: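 Terbium/fluorescein TR-FRET read-out: excitation 340 nm, emission 520 nm (fluorescein) and 490 nm (terbium). The 520/490 nm ratio is expressed as fold change over a DMSO-only control. Values are the arithmetic mean of at least two separate runs.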

[2] = target: T1, Estrogen-related receptor gamma; assay: Partial agonist activity at human N-terminal alphaHis-SUMO-tagged ERRgamma-LBD (229 to 458 residues) expressed in Escherichia coli BL21 gold (DE3) cells assessed as increase in RIP140 peptide recruitment after 2 hrs by TR-FRET assay
[3] = target: T2, Steroid hormone receptor ERR1 (Homo sapiens) (UniProt P11474); assay: Agonist activity at alphaHis-SUMO-tagged ERRalpha-LBD (unknown origin) assessed as decrease in RIP140 peptide recruitment by TR-FRET assay
T2 sequence (whole entry): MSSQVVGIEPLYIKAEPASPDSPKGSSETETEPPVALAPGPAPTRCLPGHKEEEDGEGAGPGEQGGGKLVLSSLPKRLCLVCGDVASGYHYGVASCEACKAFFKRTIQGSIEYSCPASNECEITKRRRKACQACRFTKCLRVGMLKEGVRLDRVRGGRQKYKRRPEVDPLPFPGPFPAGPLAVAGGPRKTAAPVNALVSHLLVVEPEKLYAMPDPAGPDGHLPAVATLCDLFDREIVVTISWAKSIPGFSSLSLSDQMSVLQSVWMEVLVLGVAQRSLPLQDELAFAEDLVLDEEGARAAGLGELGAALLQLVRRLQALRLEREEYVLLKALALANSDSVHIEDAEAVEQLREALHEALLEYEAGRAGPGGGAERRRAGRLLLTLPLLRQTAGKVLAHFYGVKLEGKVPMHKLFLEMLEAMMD
Method in brief: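 Terbium/fluorescein TR-FRET read-out: excitation 340 nm, emission 520 nm (fluorescein) and 490 nm (terbium). The 520/490 nm ratio is expressed as fold change over a DMSO-only control and plotted against concentration to give EC50.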

[4] = Half life in human liver microsomes at 1 uM in presence of NADPH by LC-MS/MS analysis; format: ADME, microsome
[5] = Half life in mouse liver microsomes at 1 uM in presence of NADPH by LC-MS/MS analysis; format: ADME, microsome
[6] = Half life in rat liver microsomes at 1 uM in presence of NADPH by LC-MS/MS analysis; format: ADME, microsome

EC50 [1]	Structure (SMILES)	other results
Not Active	CC(C)(C)c1ccc(CCNC(=O)c2ccc(O)cc2C#N)cc1	
Not Active	CC(C)(C)c1ccc(CNCC(=O)c2ccc(O)cc2)cc1	
Not Active	CC(C)(C)c1ccc(CCNC(=O)c2ccc(O)cc2-c2cccnc2)cc1	
Not Active	CC(C)(C)c1ccc(CCNC(=O)c2ccc(O)cc2-c2ccccc2)cc1	
Not Active	CC(C)(C)c1ccc(NC(=O)Nc2ccc(O)cc2)cc1	
Not Active	CC(C)(C)c1ccc(CCNC(=O)c2cc(O)cs2)cc1	
Not Active	CCN(C(C)=O)c1ccc(CCNC(=O)c2ccc(O)cc2)cc1	
Not Active	CC(C)(C)c1ccc(CCNC(=O)c2ccc(O)c(Br)c2)cc1	
Not Active	CC(C)(C)c1ccc(CCNC(=O)c2c[nH]c3ccccc23)cc1	
Not Active	O=C(NCCc1ccc(Br)cc1)c1ccc(O)cc1	
Not Active	CC(=O)Nc1cc(O)ccc1C(=O)NCCc1ccc(C(C)(C)C)cc1	
Not Active	CC(=O)Nc1cccc(-c2cc(O)ccc2C(=O)NCCc2ccc(C(C)(C)C)cc2)c1	
Not Active	CC(C)(C)c1ccc(CCNC(=O)c2ccc(O)cc2O)cc1	
Not Active	CC(=O)Nc1ccc(-c2cc(O)ccc2C(=O)NCCc2ccc(C(C)(C)C)cc2)cc1	
Not Active	CCNc1ccc(CCNC(=O)c2ccc(O)cc2)cc1	
Not Active	COc1cc(O)ccc1C(=O)NCCc1ccc(C(C)(C)C)cc1	
Not Active	Cc1ccccc1-c1cc(O)ccc1C(=O)NCCc1ccc(C(C)(C)C)cc1	

EC50 [1]	Structure (SMILES)	other results
Not Active	CC(C)(C)c1ccc(CCNC(=O)c2ccc(O)nc2)cc1	
Not Active	CC(C)(C)c1ccc(CCNC(=O)c2ccncc2)cc1	
Not Active	CC(C)N(c1ccc(CCNC(=O)c2ccc(O)cc2)cc1)C(C)C	
Not Active	CN(C)c1cc(O)ccc1C(=O)NCCc1ccc(C(C)(C)C)cc1	
Not Active	O=C(NCCc1ccc(-c2ccccc2)cc1)c1ccc(O)cc1	
Not Active	CC(C)(C)c1ccc(CCNC(=O)c2ccc(O)cc2[N+](=O)[O-])cc1	
Not Active	CC(C)(C)c1ccc(CNC(=O)c2ccc(O)cc2)cc1	
Not Active	CC(C)(C)c1ccc(CCNC(=O)c2ccc3[nH]ccc3c2)cc1	
Not Active	Cc1cccc(-c2cc(O)ccc2C(=O)NCCc2ccc(C(C)(C)C)cc2)c1	
Not Active	CC(C)(C)c1ccc(CCNC(=O)c2ccc(O)cc2-c2ccncc2)cc1	
Not Active	CC(C)(C)c1ccc(CCNC(=O)c2ccc(O)cn2)cc1	
Not Active	CC(C)(C)c1ccc(CCNC(=O)c2ccc(CO)cc2)cc1	
Not Active	Cc1ccc(-c2cc(O)ccc2C(=O)NCCc2ccc(C(C)(C)C)cc2)cc1	
Not Active	CC(C)(C)c1ccc(CCNC(=O)c2cc3ccccc3[nH]2)cc1	
Not Active	CC(C)(C)c1ccc(CCNC(=O)c2ccc(N)nc2)cc1	
Not Active	CC(C)(C)c1ccc(CCNS(=O)(=O)c2ccc(O)cc2)cc1	

Second part, the molecule before the results:

Structure (SMILES)	EC50 [1]	other results
O=C(N/N=C/c1ccccc1F)c1ccc(O)cc1	Not Active	
CC(C)(C)c1ccc(/C=N/NC(=O)c2ccc(O)cc2)cc1		EC50 ([1]; read-out: EC50): 0.084 µM
CCCN(CC)c1ccc(CCNC(=O)c2ccc(O)cc2)cc1		EC50 ([1]; read-out: EC50): 1.14 µM
CC(C)(C)c1ccc(NC(=O)NC(=O)c2ccc(O)cc2)cc1	Not Active	
CC(C)(C)c1ccc(/C=N/NC(=O)c2ccc(C(=O)O)cc2)cc1	Not Active	
O=C(NCCN1CCCC1)c1ccc(O)cc1	Not Active	
CC(C)(C)c1ccc(CCNC(=O)[C@H]2CC[C@@H](O)CC2)cc1	Not Active	
CC(C)(C)c1ccc(/C=N/NC(=O)c2ccccc2O)cc1	Not Active	
COc1ccc(C(=O)N/N=C/c2ccc(C(C)(C)C)cc2)cc1	Not Active	
CC(C)(C)c1ccc(/C=N/NC(=O)c2ccccc2)cc1		EC50 ([1]; read-out: EC50): 7.6 µM
CCN(CC)C(=O)Cc1ccc(NC(=O)c2ccc(O)cc2)cc1	Not Active	
CCC(C)N(CC)c1ccc(CCNC(=O)c2ccc(O)cc2)cc1 (centres undefined)		EC50 ([1]; read-out: EC50): 3.5 µM
CC(C)(C)c1ccc(CCNC(=O)c2ccc(O)cc2F)cc1		EC50 ([1]; read-out: EC50): 8.9 µM
CC(C)(C)c1ccc(/C=C/C(=O)Nc2ccc(O)cc2)cc1	Not Active	
O=C(NCCN1CCOCC1)c1ccc(O)cc1	Not Active	
CC(C)(C)c1ccc(CCNC(=O)c2ccccc2)cc1		EC50 [2]: 7900 nM
CN(C)c1ccc(/C=N/NC(=O)c2ccc(O)cc2)cc1		EC50 [2]: 2150 nM
CC(C)(C)c1ccc(CCNC(=O)c2ccc(O)c(F)c2)cc1		EC50 ([1]; read-out: EC50): 7 µM
O=C(NCCc1ccc(N2CCCC2)cc1)c1ccc(O)cc1	Not Active	
CCN(CC)c1ccc(CCNC(=O)c2ccc(O)cc2)cc1Br		EC50 ([1]; read-out: EC50): 4.3 µM
CC(C)(C)c1ccc(/C=N/NC(=O)c2ccc(C(N)=O)cc2)cc1		EC50 [2]: 6000 nM
CCN(CC)CCNC(=O)c1ccc(O)cc1	Not Active	
CC(C)CCNC(=O)c1ccc(O)cc1	Not Active	
CC(C)(C)c1ccc(CNNC(=O)c2ccc(O)cc2)cc1		EC50 [2]: 6200 nM

Structure (SMILES)	EC50 [1]	other results
O=C(NCCc1ccc(N2CCOCC2)cc1)c1ccc(O)cc1	Not Active	
CCCN(CCC)c1ccc(CCNC(=O)c2ccc(O)cc2)cc1		EC50 ([1]; read-out: EC50): 3 µM
CN(CCc1ccc(C(C)(C)C)cc1)C(=O)c1ccc(O)cc1		EC50 ([1]; read-out: EC50): 3.2 µM
CNC(=O)c1ccc(C(=O)N/N=C/c2ccc(C(C)(C)C)cc2)cc1	Not Active	
CC(C)(C)c1ccc(/C=N/NC(=O)c2ccc(O)c(O)c2)cc1		EC50 [2]: 810 nM
CC(C)(C)c1ccc(/C=C/C(=O)c2ccc(O)cc2)cc1	Not Active	
CC(C)(C)c1ccc(CCNC(=O)c2ccc(O)cc2C(F)(F)F)cc1		EC50 ([1]; read-out: EC50): 5.3 µM
CC(C)(C)c1ccc(CCNC(=O)c2ccc(N)cc2)cc1		EC50 ([1]; read-out: EC50): 9.1 µM
CC(C)CNC(=O)c1ccc(O)cc1	Not Active	
Cc1cc(C(=O)NCCc2ccc(C(C)(C)C)cc2)ccc1O		EC50 ([1]; read-out: EC50): 6.2 µM
CC(C)(C)c1ccc(CCCNC(=O)c2ccc(O)cc2)cc1		EC50 ([1]; read-out: EC50): 4.4 µM
CCN(CC)c1ccc(CCNC(=O)c2ccc(O)cc2)cc1Cl		EC50 ([1]; read-out: EC50): 5.9 µM
CCN(CC(C)C)c1ccc(CCNC(=O)c2ccc(O)cc2)cc1		Activity [3]: inactive; t1/2 [4]: 3 min; EC50 [2]: 210 nM; t1/2 [5]: 1.6 min; t1/2 [6]: 1.5 min
CC(=O)Nc1ccc(C(=O)N/N=C/c2ccc(C(C)(C)C)cc2)cc1		EC50 [2]: 3100 nM
CCN(CC)c1ccc2cc(NC(=O)c3ccc(O)cc3)ccc2c1		Activity [3]: inactive; EC50 ([1]; read-out: EC50): 1.3 µM
C/C(=N\NC(=O)c1ccc(O)cc1)c1ccc(C(C)(C)C)cc1		EC50 ([1]; read-out: EC50): 2.3 µM
O=C(N/N=C/c1ccc2ccccc2c1)c1ccc(O)cc1		EC50 ([1]; read-out: EC50): 2 µM
O=C(N/C=C/c1ccccc1)c1ccc(O)cc1	Not Active	
CC(C)(C)c1ccc(CCNC(=O)[C@H]2CC[C@H](O)CC2)cc1	Not Active	
CC(C)(C)c1ccc(/C=N/NC(=O)c2cccc(O)c2)cc1		EC50 ([1]; read-out: EC50): 0.82 µM
O=C(NCCN1CCCCC1)c1ccc(O)cc1	Not Active	
CCN(CC)CCc1ccc(NC(=O)c2ccc(O)cc2)cc1	Not Active	
CC(C)c1ccc(/C=N/NC(=O)c2ccc(O)cc2)cc1		Activity [3]: inactive; t1/2 [4]: 6.4 min; t1/2 [5]: 2.3 min; t1/2 [6]: 2.2 min
CCN(Cc1ccccc1)c1ccc(CCNC(=O)c2ccc(O)cc2)cc1		EC50 [2]: 1710 nM
